Here are results for one compound from ChEMBL document CHEMBL1152757, “Stereoselective synthesis and biological evaluation of syn-1-amino-3-[18F]fluorocyclobutyl-1-carboxylic acid as a potential positron emission tomography brain tumor imaging agent” (Bioorg Med Chem, 2009).

The structures appear in SMILES notation.

Common to all, as to format: ADME, cell-based
Settings in all cases: 0.5 h

Data set [1] has as its system 9L. The data set can be described thus: Drug uptake in rat 9L cells assessed as intracellular accumulation after 30 mins measured per 5 x 10^5 cells by gamma-counter in presence of alanine-cysteine-serine. The method in brief:
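9L rat gliosarcoma cells were grown in DMEM with 10% fetal calf serum and penicillin/streptomycin at 37 °C under 5% CO2, trypsinized and washed in HBSS. About 5 × 10^5 cells were incubated with 5 µCi tracer in amino-acid-free HBSS with 10 mM ACS (equimolar Ala/Cys/Ser) for 30 min at 37 °C, run in triplicate. Cells were centrifuged and rinsed twice with ice-cold HBSS, then gamma counted with decay correction. Results are % of standard per 5 × 10^5 cells.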

Data set [2] has as its system 9L. Description: Drug uptake in rat 9L cells assessed as intracellular accumulation after 30 mins measured per 5 x 10^5 cells by gamma-counter. The essentials:
(§1)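 9L cells were grown in DMEM with 10% FCS and penicillin/streptomycin, then trypsinized and washed twice in HBSS. About 5 × 10^5 cells received 5 µCi tracer in amino acid-free HBSS for 30 min at 37 °C, without or with 10 mM BCH (L-type inhibitor). Cells were centrifuged and rinsed twice with ice-cold HBSS, then gamma-counted with decay correction. Uptake expressed as % of standard per 5 × 10^5 cells. Triplicates, 1-way ANOVA.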

The subject of data set [3] is 9L. The data set can be described thus: Drug uptake in rat 9L cells assessed as intracellular accumulation after 30 mins measured per 5 x 10^5 cells by gamma-counter in presence of 2-aminobicyclo[2.2.1]-heptane-2-carboxylic acid. The method in brief: as §1

Take `N[C@]1(C(=O)O)C[C@@H]([18F])C1` [FLUCICLOVINE F18]: the Drug uptake stood at 0.18 %ID in data set [1], 12.3 %ID in data set [2] and 2.9 %ID in data set [3].
